TRPC4 agonist = TRPC4 (mouse) channel activation; Q9QUQ5; HEK293 TRPC4beta/mu-opioid, Fluo4 calcium fluorescence; hits give high values; B-score at 10 µM; 0.49% of 310,000 active; AID 2237;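 active means B-score above 5 SD of library B-scores, and initial fluorescence ratio not above library mean plus 5 SD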;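 further: positive B-score marks a calcium rise read as TRPC4 activation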
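Material: TRPC4beta and mu-opioid receptor HEK293 stable cells | Incubation: 45 min room-temperature Fluo4 loading, 110 s read | Detection: Kinetic Fluo4 calcium fluorescence | Measure: Integrated baseline-normalised fluorescence ratio, converted to per-well B score | Benchmarks: Low control buffer alone, high control maximal DAMGO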
TRPC4 block = inhibitors of mouse TRPC4 channel | Q9QUQ5 | HEK293 TRPC4beta/mu-opioid, DAMGO-evoked Fluo4 calcium flux; hits give low values | B-score at 10 µM | 0.39% of 300,000 active;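 active means B-score over 3 SD under the library average, no early fluorescence shift, positive overall ratio signal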
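Material: HEK293 cells with stable TRPC4beta plus mu-opioid receptor expression; probe or stimulus: DAMGO in two steps, submaximal then maximal; technique: Fluo4 calcium fluorescence by kinetic imaging, 5 s 1 Hz baseline; measure: integrated fluorescence ratio relative to baseline, converted to per-well B score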
TRPC4 potent = allosterically enhances the mouse TRPC4 cation channel. Q9QUQ5. HEK293 TRPC4beta/mu-opioid, DAMGO EC20, Fluo-4 Ca2+ flux; hits give high values. B-score at 10 µM. 0.42% of 310,000 active. AID 2227;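 active means B-score of calcium response area above 5 SD of library B-scores, with initial fluorescence ratio within 5 SD of library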;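 further: B-score of integrated fluorescence ratio over time as area under calcium response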
TRPC6 inhibitor = inhibitors of mouse TRPC6 channel | HEK293-TRPC6, membrane potential dye, ACh-evoked depolarization; hits give low values | B-score at 10 µM | 1.1% of 310,000 active | AID 2553;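 active means B-score under library mean minus 3 SD, initial fluorescence not abnormally high, positive integrated signal ratio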;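 further: B-score derived from integrated fluorescence ratio over the kinetic read; more negative B-score means stronger inhibition of depolarization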
TRPC6 act = activators of mouse TRPC6 channel | AID 2550 | 0.13% of 310,000 active | Q61143 | B-score at 10 µM | HEK293-TRPC6 membrane potential dye fluorescence; hits give high values;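 active means B-score of the integrated fluorescence ratio above library mean plus 3 SD, and starting fluorescence ratio within library mean plus 5 SD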;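 further: higher score means more depolarization so channel activation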
The depositor's hits bear a star; i = inactive; ! = not active in a repeat. Most compounds without a hit are left out; they make up all but 2.3% or so of the library.

SMILES	TRPC4 agonist	TRPC4 block	TRPC4 potent	TRPC6 inhibitor	TRPC6 act
CN(C)CCSc1nc(-c2ccccc2)nc2c1CCCC2	68*	i	20*	i	i
O=C(c1cccc(S(=O)(=O)N2CCc3ccccc32)c1)N1CCN(c2ccccn2)CC1	i	i	i	i	16*
CCc1cccc(NC(=O)Cn2c(=O)n(CCC(=O)NCC3CCCO3)c(=O)c3cc(OC)c(OC)cc32)c1 (configuration not stated)	i	i	i	i	i
C=CCc1ccccc1OCC(O)CN1CCN(Cc2ccc3c(c2)OCO3)CC1 (configuration not stated)	i	-7*!	i	i	i
CCOc1cc(CN2CCCC(C(=O)c3cccc(C(F)(F)F)c3)C2)ccc1O (configuration not stated)	i	-7*	i	i	i
N[C@H]1C(O)O[C@H](CO)[C@@H](O)[C@@H]1O (some centres not stated)	i	i	i	i	i
O=[N+]([O-])c1ccc(-c2ccc(/C=N/n3cnnc3)o2)c(Br)c1	i	i	i	i	i
O=C(CCCSc1nc2ccccc2[nH]1)NC(c1ccccc1)c1ccccc1	i	i	i	i	i
COc1ccc(N2CCN(c3cc(C)c4ccc(C)cc4n3)CC2)cc1	i	i	12*	i	i
COc1c(O)cnn(-c2ccccc2)c1=O	i	i	i	i	i
S=c1[nH]nc(COc2ccc(Cl)cc2Cl)n1-c1ccccc1	54*	i	i	i	i
CCOc1ccc(NS(=O)(=O)c2ccc(C(=O)NCc3ccncc3)cc2)cc1	i	i	i	i	i
CN1CCCC(OC(=O)c2cc(Cl)ccc2Cl)C1 (configuration not stated)	65*	i	13*	i	i
Cc1cccc(Cn2c(=O)c3c(nc4n3CCCN4Cc3ccccc3)n(C)c2=O)c1	i	i	20*	i	i
O=C(Cc1ccccc1F)NC1CCCN(Cc2ccc(Cl)cc2)C1 (configuration not stated)	44*	i	i	i	i
COc1ccc(N2CCN(C(=O)Cn3nnc(-c4ccc(OC)c(OC)c4)n3)CC2)cc1	i	i	i	i	i
CC1CN(c2nc3c(c(=O)n(Cc4ccc(Cl)c(Cl)c4)c(=O)n3C)n2C)CC(C)O1 (configuration not stated)	i	i	14*	i	i
O=Cc1cc(Cl)ccc1OCCN1CCC(Cc2ccccc2)CC1	i	i	i	i	i
O=C(/C=C/c1ccc(F)cc1)NNC(=O)CCN1CCN(Cc2ccccc2)CC1	50*	i	i	i	i
CC1CCc2c(sc(/N=C/N(C)C)c2C#N)C1 (configuration not stated)	i	-6*	i	i	i
COc1ccc(F)cc1CSc1nnnn1-c1ccc(O)cc1	i	-5*	i	i	i
CCCCCCn1c(=O)[nH]c2c(c1=O)CCC2	i	i	i	i	i
CCOc1ccc(/C=C2\SC(=S)N(CCC(=O)N(CCO)c3ccccc3)C2=O)cc1	i	i	12*	i	i
O=S(=O)(c1ccccc1)N1CCN(C/C=C/c2ccccc2)CC1	i	-6*	i	i	i
COc1ccccc1C(=O)NNC(=S)NC(=O)c1cccs1	137*	i	i	i	i
Cc1cccc(/C=N/NC(=O)c2cc(Br)ccc2O)n1	i	i	65*	i	i
CCCN1CCC(NC(=O)Nc2ccccc2C(=O)OC)CC1	71*	i	i	i	i
COc1ccc(Br)cc1/C(C)=N/NC1=NCCN1	i	i	i	i	i
CCn1cc(CN2CCC(n3nccc3NC(=O)CCCc3ccccc3)CC2)cn1	43*	-7*	i	i	i
